# IDE cell activ: boosts human insulin-degrading enzyme activity in HEK cells | 340,000 compounds, 0.073% hits | FAbeta-B cleavage, fluorescence polarization; 0% vehicle, 100% cell-free pure enzyme wells | P14735 | activation, % at 5.96 µM;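 active = activation above the mean of all tested compounds plus 3 SD, set per screening campaign, cut at about 17% in these data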
# proCasp7 act: counter-screen: procaspase-7 (human) activation; P55210; recombinant procaspase-7, Ac-DEVD-pNA absorbance 405 nm; D23A/D198A/D206A triple mutant, cannot self-cleave; scale: DMSO 0, 5 µM enzyme 100; activation, % at 8.5 µM; 330,000 compounds, 0.093% hits;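 active = percent activation above the screen-wide mean plus 3 SD, cut at about 25% in these data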
# Target sequence (P55210 whole entry D23A/D198A/D206A): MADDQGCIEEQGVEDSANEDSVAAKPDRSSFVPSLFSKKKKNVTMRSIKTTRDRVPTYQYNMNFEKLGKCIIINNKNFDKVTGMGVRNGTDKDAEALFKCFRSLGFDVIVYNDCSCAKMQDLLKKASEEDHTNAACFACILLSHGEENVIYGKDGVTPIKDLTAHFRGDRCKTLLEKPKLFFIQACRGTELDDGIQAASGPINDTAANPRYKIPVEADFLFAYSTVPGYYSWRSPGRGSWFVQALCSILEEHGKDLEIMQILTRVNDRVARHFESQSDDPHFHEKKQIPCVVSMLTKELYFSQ
#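 Assay system – Uncleavable procaspase-7 mutant enzyme · Quantity – 2 µM procaspase-7 mutant as dispensed · Times – 1 h preincubation, 2 h reaction · Dosing – single nominal 8.5 µM compound dose, 0.8% DMSO final · Buffer or medium – Zinc-free 50 mM HEPES buffer, pH 7.4, with NaCl and Triton X-100 · Detection – Epi-absorbance of released pNA at 405 nm, two timepoints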
# UBC13 inh: blocks human UBC13 polyubiquitin chain formation | P61088 | TR-FRET | inhibition, % at 20 µM | 330,000 compounds, 0.47% hits | AID 485273; in the data active = inhibition above about 45%, passing the limit was not always enough
# Target sequence (P61088 whole entry, looked up): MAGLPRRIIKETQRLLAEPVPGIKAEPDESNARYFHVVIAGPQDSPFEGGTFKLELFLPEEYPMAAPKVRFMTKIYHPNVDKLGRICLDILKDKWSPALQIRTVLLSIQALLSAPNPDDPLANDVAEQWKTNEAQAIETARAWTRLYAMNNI
# IDE cell inh: cellular human IDE inhibition; P14735; HEK cells, FAbetaB cleavage, fluorescence polarization; inhibition, % at 5.59 µM; 320,000 compounds, 0.41% hits; AID 434962;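 active = percent inhibition above the average of all tested compounds plus 3 SD, set per screening campaign, cut at about 16% in these data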;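 note: IDE supplied by intact live HEK cells; FP after avidin binding of uncleaved biotin substrate so inhibition keeps polarization high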
# proCasp3 act: procaspase-3 (human) activation. P42574. recombinant procaspase-3 D3A, Ac-DEVD-pNA absorbance 405 nm. activation, % at 8.5 µM. 330,000 compounds, 0.11% hits;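 active = activation above the mean of all tested compounds plus 3 SD, cut at about 21% in these data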
#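 Test system: Procaspase-3 D3A mutant, all three cleavage aspartates alanine | Dosing: Single dose, 8.5 µM nominal compound, 0.8% DMSO | Schedule: 1 h preincubation, 2 h reaction | Technique: 405 nm absorbance of p-nitroaniline, reads at 0 and 120 min | Repeats: One well per compound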
# PHOSPHO1 inh: blocks human PHOSPHO1 phosphatase activity; Q8TCT1; recombinant PHOSPHO1, absorbance phosphatase assay; inhibition, % at 13.3 µM; 290,000 compounds, 1.1% hits; AID 1565; in the data active = inhibition above about 60%
# IDE cell inh cf: cellular human IDE inhibition, confirmation | shares compounds with IDE cell inh | HEK cells, FAbetaB cleavage, fluorescence polarization | inhibition, % at 5.59 µM | 1,200 compounds, 51% hits;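 active = mean inhibition across triplicate wells above the cutoff set by the earlier primary insulin-degrading enzyme screen, cut at about 16% in these data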
# HEK293 tox: kills HEK cells in IDE inhibitor counter-screen; AID 449730; HEK293 cytotoxicity, ATP luminescence; 1,200 compounds, 28% hits; inhibition, % at 5.59 µM; shares compounds with IDE cell inh; in the data active = inhibition above about 22%
# A number is an active result; . = inactive; / = no result given. Most compounds without a hit are left out; they make up all but 1.9% or so of the library.
SMILES,IDE cell activ,proCasp7 act,UBC13 inh,IDE cell inh,proCasp3 act,PHOSPHO1 inh,IDE cell inh cf,HEK293 tox
COc1ccc(NC(=O)c2ccccc2)cc1NS(=O)(=O)c1ccc(F)cc1,.,.,.,.,.,.,/,/
O=C(NCCN1CCCCC1)c1ccc(Oc2cc(Cl)cc(Cl)c2)o1,/,.,.,.,.,.,/,/
Cc1ccc(C)c(C(=O)CSc2n[nH]c(C)n2)c1,.,.,.,.,.,.,/,/
Cc1cccc(N2CCN(C(=O)c3ccc4nc[nH]c4c3)CC2)c1C,.,.,.,.,.,.,/,/
CCC(C)(C)c1ccc(Oc2cccc(C(=O)O)c2)cc1,.,.,.,.,.,.,/,/
CCCOC(=O)C1=C(C)NC2=C(C(=O)C(C(=O)OC)C(C)C2)C1c1ccc(N(CC)CC)cc1 (stereo unspecified),.,.,.,.,.,.,/,/
COc1ccc2[nH]c3c(NCc4ccco4)ncnc3c2c1,/,.,.,38,.,.,18,.
CCCCc1cc(=O)oc2cc(OCC(=O)N3CCC(C(N)=O)CC3)ccc12,.,.,.,18,.,.,.,.
CC(=O)N1c2ccc(S(=O)(=O)N3CCC(C(=O)NC(C)c4ccccc4)CC3)cc2CC1C (stereo unspecified),.,.,.,.,.,.,/,/
CN(C)c1ccc(/C=C(/NC(=O)c2ccccc2)C(=O)NCCN2CCOCC2)cc1,.,.,.,17,.,.,.,.
CCCCN1C(=O)/C(=C/C=C2\Oc3ccccc3N2CC)SC1=S,.,/,/,/,/,.,/,/
COc1ccc(OC)c(CCNC(=O)Cn2sc3nc(C)cc(C)c3c2=O)c1,/,.,.,20,.,.,.,125
CCN(CC)c1ccc(/C=C(/C#N)c2nc3ccccc3[nH]2)c(OC(C)C)c1,.,.,.,141,.,.,149,32
Cc1ccc2cc(C(c3nnnn3C3CCCC3)N3CCN(c4ccc(F)cc4)CC3)c(=O)[nH]c2c1 (stereo unspecified),.,.,.,.,.,.,/,/
CCN=C1S/C(=C\c2cc(OCC)c(O)cc2Br)C(=O)N1CC,.,.,/,17,.,.,22,23
CCn1c(=O)cc(OCC(=O)NCCCN2CCC(C)CC2)c2ccccc21,.,.,.,.,.,.,/,/
CN1CCc2c(sc(NC(=O)c3ccc(S(=O)(=O)N4CCCC4)cc3)c2C(N)=O)C1,.,.,.,.,.,.,/,/
CC1(C)CC(=O)C2=C(C1)N(c1ccccc1)C(=O)C2(O)C(F)(F)F (stereo unspecified),.,.,.,16,.,.,.,.
Cc1cc(C(=O)NNC(=O)c2ccc(Cl)c(S(N)(=O)=O)c2)c(C)o1,.,.,.,.,.,/,/,/
Cc1ccc(S(=O)(=O)Nc2ccccc2C(=O)N2CCN(C)CC2)cc1,.,.,.,.,.,.,/,/
CCN(CC)c1ccc(/C=C(\C#N)C(=O)c2ccc(Br)cc2)cc1,.,.,/,68,.,.,51,.
Cn1c(N)c(C(=O)CSc2nc(N)cc(N)n2)c(=O)n(C)c1=O,.,.,.,21,.,.,.,.
Cc1nc2ncnn2c(N2CCCC(C(=O)Nc3ccc4c(c3)CCC4)C2)c1C (stereo unspecified),.,.,.,17,.,.,.,44
O=C(NCC(c1cccs1)N1CCOCC1)C1CCN(S(=O)(=O)c2c(Cl)cccc2Cl)CC1 (stereo unspecified),.,.,.,.,.,/,/,/
CC1(C2CC2)NC(=O)N(CC(=O)N2CCN(c3ccccc3)CC2)C1=O (stereo unspecified),.,.,.,.,.,/,/,/
CCCN1CCc2c(sc(NC(=O)c3ccc(S(=O)(=O)N(C)c4ccccc4)cc3)c2C(N)=O)C1,.,.,.,16,.,.,.,26
Clc1cc2cccnc2c2ccccc12,.,.,.,19,.,.,.,.
Cc1c(N2C(=O)/C(=C\c3ccc(N(C)C)cc3)N(C)C2=S)c(=O)n(-c2ccccc2)n1C,.,.,/,53,.,.,40,.

# Screening data deposited in PubChem by several laboratories.
